ChEMBL document CHEMBL1122690, “Synthesis of potential antifilarial agents. 1-(5-Benzoylbenzimidazol-2-yl)-3-alkyl- and -arylureas” (1984)

Tests used:
Assay type in all cases: functional
[1] = tested on: Litomosoides carinii; assay: Antifilarial activity (percent reduction of live Litomosoides carinii at necropsy relative to controls) was evaluated at dose of 6.25 mg/kg/day administered subcutaneously; details: route subcutaneous
Procedure, shortened: (§1)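 Male jirds (Meriones unguiculatus) carrying adult Brugia pahangi and Litomosoides carinii. Infection was by intraperitoneal inoculation of 24-25 L. carinii larvae 76–133 days before treatment, followed by 49-50 immature B. pahangi. Dosing was daily for 5 days. Necropsy was 55–70 days after the first dose, with a search of the pleural and peritoneal cavities. Live adult worms were scored as % reduction versus controls, usually averaged over 3 animals.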

[2] = tested on: Litomosoides carinii; assay: Antifilarial activity (percent reduction of live Litomosoides carinii at necropsy relative to controls) was evaluated at dose of 25 mg/kg/day administered subcutaneously; details: route subcutaneous; procedure, shortened: as §1
[3] = tested on: Litomosoides carinii; assay: Antifilarial activity (percent reduction of live Litomosoides carinii at necropsy relative to controls) was evaluated at dose of 1.56 mg/kg/day administered subcutaneously; details: route subcutaneous; procedure, shortened: as §1
[4] = tested on: Brugia pahangi; assay: Antifilarial activity (percent reduction of live Brugia pahangi at necropsy relative to controls) was evaluated at dose of 25 mg/kg/day administered subcutaneously; details: route subcutaneous; procedure, shortened: as §1
[5] = tested on: Brugia pahangi; assay: Antifilarial activity (percent reduction of live Brugia pahangi at necropsy relative to controls) was evaluated at dose of 6.25 mg/kg/day administered subcutaneously; details: route subcutaneous; procedure, shortened: as §1
[6] = tested on: Brugia pahangi; assay: Antifilarial activity (percent reduction of live Brugia pahangi at necropsy relative to controls) was evaluated at dose of 1.56 mg/kg/day administered subcutaneously; details: route subcutaneous; procedure, shortened: as §1
[7] = tested on: Brugia pahangi; assay: Antifilarial activity (percent reduction of live Brugia pahangi at necropsy relative to controls) was evaluated at dose of 100 mg/kg/day administered subcutaneously; details: route subcutaneous; procedure, shortened: as §1
[8] = tested on: Litomosoides carinii; assay: Antifilarial activity (percent reduction of live Litomosoides carinii at necropsy relative to controls) was evaluated at dose of 100 mg/kg/day administered subcutaneously; details: route subcutaneous; procedure, shortened: as §1
[9] = tested on: Litomosoides carinii; assay: Antifilarial activity (percent reduction of live Litomosoides carinii at necropsy relative to controls) was evaluated at dose of 100 mg/kg/day administered perorally; details: route oral; in the assay text read “25 mg/kg/day” for “100 mg/kg/day”; procedure, shortened: as §1

Row | Compound | Reduction [7] | Reduction [8] | also measured
1 | COC(=O)Nc1nc2cc(C(=O)c3ccccc3)ccc2[nH]1 [MEBENDAZOLE] |  |  | Reduction [1]: 100%; Reduction [2]: 100%; Reduction [3]: 97%; Reduction [4]: 100%; Reduction [5]: 100%; Reduction [6]: 12.5%
2 | CN(C)C(=O)Nc1nc2cc(C(=O)c3ccccc3)ccc2[nH]1 | 100% | 100% | Reduction [1]: 61%; Reduction [2]: 87%; Reduction [4]: 0%; Reduction [5]: 0%
3 | CCCNC(=O)Nc1nc2cc(C(=O)c3ccccc3)ccc2[nH]1 | 0% | 0% | 
4 | CN1CCN(C(=O)Nc2nc3cc(C(=O)c4ccccc4)ccc3[nH]2)CC1 | 0% | 0% | 
5 | O=C(Nc1cccc([N+](=O)[O-])c1)Nc1nc2cc(C(=O)c3ccccc3)ccc2[nH]1 | 0% | 32% | 
6 | Cc1ccc(NC(=O)Nc2nc3cc(C(=O)c4ccccc4)ccc3[nH]2)cc1 | 0% | 27% | 
7 | O=C(Nc1ccccc1)Nc1nc2cc(C(=O)c3ccccc3)ccc2[nH]1 | 0% | 66% | 
8 | O=C(Nc1ccc(F)cc1)Nc1nc2cc(C(=O)c3ccccc3)ccc2[nH]1 | 6% | 66% | 
9 | O=C(Nc1nc2cc(C(=O)c3ccccc3)ccc2[nH]1)Nc1ccccc1F | 0% | 0% | 
10 | Cc1ccc(C(=O)Nc2ccc(S(=O)(=O)O)c3cc(S(=O)(=O)O)cc(S(=O)(=O)O)c23)cc1NC(=O)c1cccc(NC(=O)Nc2cccc(C(=O)Nc3cc(C(=O)Nc4ccc(S(=O)(=O)O)c5cc(S(=O)(=O)O)cc(S(=O)(=O)O)c45)ccc3C)c2)c1 [SURAMIN] |  |  | Reduction [9]: 71%
11 | O=C(NCCO)Nc1nc2cc(C(=O)c3ccccc3)ccc2[nH]1 | 15% | 20% | 
12 | O=C(Nc1ccc(Cl)c(Cl)c1)Nc1nc2cc(C(=O)c3ccccc3)ccc2[nH]1 | 0% | 9% | 
13 | O=C(Nc1ccc([N+](=O)[O-])cc1)Nc1nc2cc(C(=O)c3ccccc3)ccc2[nH]1 | 9% | 0% | 
14 | O=C(Nc1nc2cc(C(=O)c3ccccc3)ccc2[nH]1)Nc1ccccc1[N+](=O)[O-] | 6% | 0% | 
15 | Cc1cccc(NC(=O)Nc2nc3cc(C(=O)c4ccccc4)ccc3[nH]2)c1 | 0% | 0% | 
